{"source": "paper PMC5093073", "about": "(Cancer prevention research (Philadelphia, Pa.), 2016)", "key": {"[1]": {"test_system": "systemic PGE2 biosynthesis", "conditions": "ibuprofen 800 mg 4 times daily; cited from earlier work"}, "[2]": {"test_system": "COX-derived PGE2 in A549 lung adenocarcinoma cells", "assay": "PGE2 biosynthesis from [2H8]AA in A549 cells", "format": "cell-based, human", "conditions": "for inhibition of PGE2 synthesis: IL-1β-activated A549, 100 nM inhibitor", "outline": "(§1)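 Cells grown in DMEM with 10% FBS at 37°C, 5% CO₂, then given 1 ng/ml IL-1β for 24 h at 90% confluence to induce COX-2. In albumin-free medium, cells were preincubated for 30 min at 37°C with graded concentrations of test compound. Then 2.0 µM [²H₈]AA was added for 15 min, and the medium was harvested for GC/NICI/MS measurement of [²H₈]-PGE₂.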"}, "[3]": {"test_system": "COX-1 in human washed platelets", "assay": "Prostanoid", "format": "cell-based", "conditions": "100 nM inhibitor; for effect on TxB2 synthesis by washed platelets: platelets without A549 cells"}, "[4]": {"test_system": "COX-derived PGE2 in HT-29 colon cancer cells", "assay": "PGE2 biosynthesis from [2H8]AA in HT-29 cells", "format": "cell-based", "conditions": "Homo sapiens, HT-29, read-out: IC50 for inhibition of PGE2 biosynthesis"}, "[5]": {"test_system": "COX-derived PGE2 in H2122 lung adenocarcinoma cells", "assay": "PGE2 biosynthesis from [2H8]AA in H2122 cells", "format": "cell-based, human", "outline": "as §1"}, "COX-2": {"biological_target": "T1, COX-2 (Homo sapiens, UniProt P35354)", "T1 sequence (P35354 18-604)": "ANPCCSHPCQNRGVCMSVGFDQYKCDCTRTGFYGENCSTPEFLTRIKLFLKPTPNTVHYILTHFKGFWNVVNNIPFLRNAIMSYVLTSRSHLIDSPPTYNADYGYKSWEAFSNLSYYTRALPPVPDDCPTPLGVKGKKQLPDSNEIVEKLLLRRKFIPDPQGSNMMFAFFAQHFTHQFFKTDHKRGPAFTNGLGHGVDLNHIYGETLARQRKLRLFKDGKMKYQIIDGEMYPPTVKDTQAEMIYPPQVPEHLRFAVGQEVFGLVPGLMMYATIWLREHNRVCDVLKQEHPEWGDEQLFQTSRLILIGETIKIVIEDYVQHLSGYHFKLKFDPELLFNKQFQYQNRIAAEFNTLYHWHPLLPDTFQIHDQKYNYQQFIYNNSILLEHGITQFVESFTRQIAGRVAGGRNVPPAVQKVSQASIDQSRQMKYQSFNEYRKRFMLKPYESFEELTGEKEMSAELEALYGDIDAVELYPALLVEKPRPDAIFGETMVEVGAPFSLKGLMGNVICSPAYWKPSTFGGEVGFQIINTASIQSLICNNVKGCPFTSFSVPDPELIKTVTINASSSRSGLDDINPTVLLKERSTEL", "format": "cell-based", "conditions": "IL-1β-activated A549, pretreated with 100 µM aspirin"}, "platelet TxB2 production": {"test_system": "platelet TxB2 production", "assay": "Serum thromboxane B2 levels in healthy volunteers", "format": "in vivo, human", "conditions": "aspirin 81 mg daily 2 weeks"}, "[6]": {"test_system": "adenocarcinoma metastasis", "conditions": "cited from earlier work"}, "[7]": {"test_system": "platelet-A549 cell aggregates", "format": "cell-based, human", "conditions": "platelets from blood treated with 100 µM aspirin 40 min, washed, ADP-activated"}, "[8]": {"test_system": "systemic PGE2 biosynthesis", "assay": "Urinary PGE-M", "format": "in vivo, human", "conditions": "for reduction in extra-platelet PGE2 production: corrected for platelet-derived PGE2, aspirin 81 mg daily 2 weeks; for reduction of urinary PGE-M levels: aspirin 81 mg daily 2 weeks"}, "[9]": {"test_system": "COX-derived PGE2 in HCC827 lung adenocarcinoma cells", "assay": "PGE2 biosynthesis from [2H8]AA in HCC827 cells", "format": "cell-based", "conditions": "Homo sapiens, HCC827, read-out: IC50 for inhibition of PGE2 biosynthesis"}, "[10]": {"test_system": "COX-derived PGE2 in HCA-7 colon cancer cells", "assay": "PGE2 biosynthesis from [2H8]AA in HCA-7 cells", "format": "cell-based", "conditions": "Homo sapiens", "outline": "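HCA-7 cells were grown in DMEM with 10% FBS at 37°C, 5% CO₂, without IL-1β activation. In albumin-free medium, cells were preincubated for 30 min at 37°C with test compound. Then 2.0 µM [²H₈]AA was added and incubation continued for 15 min. The harvested medium was analysed by GC/NICI/MS for [²H₈]-PGE₂.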"}}, "note": "“Also recorded” adds a separate entry of the source. Like-named read-outs stand apart in the source and are kept apart here."}
{"smiles": "CC(C)Cc1ccc(C(C)C(=O)O)cc1", "note": "(stereo not drawn) [ibuprofen]", "values": [{"measurement": "reduction of PGE2 production in humans", "setting": "[1]", "value": 63, "unit": "%"}]}
{"smiles": "CS(=O)(=O)Nc1ccc([N+](=O)[O-])cc1OC1CCCCC1", "note": "[NS-398]", "values": [{"measurement": "inhibition of PGE2 synthesis", "setting": "[2]", "value": "fully blocks"}, {"measurement": "effect on PGE2 production in washed platelets", "setting": "[3]", "value": "does not block"}, {"measurement": "effect on TxB2 synthesis by washed platelets", "setting": "[3]", "value": "did not inhibit; also recorded: does not block"}]}
{"smiles": "CC(=O)Oc1ccccc1C(=O)O", "note": "[aspirin, acetyl salicylic acid]", "values": [{"measurement": "IC50", "setting": "[4]", "value": "8.9 ± 1.2", "unit": "µM"}, {"measurement": "IC50", "setting": "[5]; Homo sapiens, NCI-H2122, read-out: IC50 for inhibition of PGE2 biosynthesis", "value": "15 ± 1.3", "unit": "µM"}, {"measurement": "blockade of COX-2 labeling by fluorocoxib A", "setting": "COX-2", "value": "effectively blocked COX-2 labeling; also recorded: inhibited COX-2 associated fluorocoxib A fluorescence"}, {"measurement": "reduction of serum thromboxane B2 levels", "setting": "platelet TxB2 production", "value": 96.6, "unit": "%"}, {"measurement": "IC50", "setting": "[2]; Homo sapiens, A549, read-out: IC50 for inhibition of PGE2 biosynthesis", "value": "7.2 ± 1.1", "unit": "µM"}, {"measurement": "hazard ratio for later metastasis", "setting": "[6]; adenocarcinomas other than those of the colon", "value": 0.47}, {"measurement": "hazard ratio for later metastasis", "setting": "[6]; colon cancers, no metastasis at diagnosis, 95% CI 0.03–0.56, p=0.007", "value": 0.13}, {"measurement": "reduction of development of metastases", "setting": "[6]; patients who develop cancer while receiving aspirin", "value": 69, "unit": "%"}, {"measurement": "COX-2 protein expression in A549 cells", "setting": "[7]", "value": "still upregulated"}, {"measurement": "PGE2 production by platelet-A549 aggregates", "setting": "[7]", "value": "significantly inhibited; also recorded: effectively blocked"}, {"measurement": "reduction in extra-platelet PGE2 production", "setting": "[8]; females", "value": 55.4, "unit": "%"}, {"measurement": "reduction of urinary PGE-M levels", "setting": "[8]; healthy females", "value": 56, "unit": "%"}, {"measurement": "reduction of urinary PGE-M levels", "setting": "[8]; healthy males", "value": 39, "unit": "%"}, {"measurement": "reduction in extra-platelet PGE2 production", "setting": "[8]; males", "value": 38.6, "unit": "%"}, {"measurement": "IC50", "setting": "[9]", "value": "22.5 ± 3.2", "unit": "µM"}, {"measurement": "IC50", "setting": "[10]; HCA-7, read-out: IC50 for inhibition of PGE2 biosynthesis", "value": "3.9 ± 0.7", "unit": "µM"}]}
{"smiles": "Cc1onc(-c2ccccc2)c1-c1ccc(S(N)(=O)=O)cc1", "note": "[valdecoxib]", "values": [{"measurement": "inhibition of PGE2 synthesis", "setting": "[5]; H2122, 100 nM inhibitor", "value": "fully inhibited"}, {"measurement": "inhibition of PGE2 synthesis", "setting": "[2]", "value": "fully inhibited"}, {"measurement": "effect on TxB2 synthesis by washed platelets", "setting": "[3]", "value": "no effect"}, {"measurement": "inhibition at 0.1 µM", "setting": "[10]; HCA-7, read-out: inhibition of PGE2 synthesis", "value": 60, "unit": "%"}]}
